Experimental data: the EternaBench riboswitch data

System: MS2 coat protein
Assay: apparent Kd, MS2 coat protein; higher = weaker binding; RNA-MaP array; FMN 200 µM where present
Method in brief: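 Each design was made on Illumina sequencing-chip clusters by stalled E. coli RNA polymerase and titrated with SNAP-549-labelled MS2 coat protein from 0.7 or 1.5 nM, doubling to 3 µM, in the absence and then the presence of constant ligand. The buffer was 100 mM Tris-HCl pH 7.5, 80 mM KCl, 4 mM MgCl2, BSA, DTT, yeast tRNA and Tween-20. The apparent Kd is the median of filtered per-cluster fits of binding curves, with green signal normalised to red-channel RNA signal and control-cluster median Fmax.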

[1] = designed as: OFF switch for flavin mononucleotide, no ligand
[2] = ligand present: flavin mononucleotide, designed as: OFF switch for flavin mononucleotide
[3] = designed as: ON switch for flavin mononucleotide, no ligand
[4] = ligand present: flavin mononucleotide, designed as: ON switch for flavin mononucleotide

In the case of “AGCUGUGGCCGAGGAUAUCUGAACCUUCAAACCGAAAUAUAAUCGGACAUGAGGAUCACCCAUGUAGAGAAGGCGGUCUCAGCA”, the “apparent Kd” value [1] was 12 nM and the “apparent Kd” value [2] was 22.6 nM.
For “GAUUAACAUGAGGAUCACCCAUGUGAGGAUAUGGACUGGCUCACUUUUCGAUUCCCGUCUAGAAGGCGCAUCUU”, the “apparent Kd” value [1] was 39.3 nM and the “apparent Kd” value [2] was 55.6 nM.
For “GUGUAGACAGGAUAUGCUUUGAGCAUAUGAGAGUAUGCUCUACAUGAGGAUCACCCAUGUAGAAGGGUCUACAC”, the “apparent Kd” value [1] was 11.9 nM and the “apparent Kd” value [2] was 12.5 nM.
“AAUAACAGAGGAUAUACUGUUUUAUGUGUUUAUUGUUUUGAACAUGAGGAUCACCCAUGUAGAAGGCUGAAUGA” was tested, and the “apparent Kd” value [1] was 26.1 nM and the “apparent Kd” value [2] was 26.2 nM.
For “CUCUUGUUAGGAUAUCAAACCAGUGACGGAACCACUGGAAGUGAGAAGGGACAUGAGGAUCACCCAUGUAAGAA”, the “apparent Kd” value [1] was 55.6 nM and the “apparent Kd” value [2] was 113 nM.
With “GCCAUCGCAUGAGGAUAUGCUCCGGUUUCCGGAGCAGAAGGCAUGUCACAAGACAUGAGGAUCACCCAUGUAGUUAAGAUGGCA” the “apparent Kd” value [3] was 185 nM and the “apparent Kd” value [4] was 8.88 nM.
With “UGGCACCGAGGAUAUACAUGAGGAUCACCCAUGUUCGGAAAGCAUACGGUGGCUUGCUGUAGAAGGCGGGCCAC” the “apparent Kd” value [1] was 16.2 nM and the “apparent Kd” value [2] was 13 nM.
“CCGCAAAUGCAGGAUAUCGUAUCGGAAACGAUACGAGAAGGGUAAACAUGAGGAUCACCCAUGUUCCUUAACGG” was tested, and the “apparent Kd” value [1] was 17.9 nM and the “apparent Kd” value [2] was 17 nM.
In the case of “GCAUCCAUAGUGAGGAUAUACCUCUGGAUACAUAGGUAGAAGGCACAUGAGGAUCACCCAUGUUCUUAGGAUGC”, the “apparent Kd” value [1] was 28.7 nM and the “apparent Kd” value [2] was 35.4 nM.
For “CCACGUGCUCAGAAGGGCUUUAAACACAAAUUAGCAGGAUAUGAGGACCGGUCGUGACAUGAGGAUCACCCAUGUUUUGUCUAG”, the “apparent Kd” value [3] was 38.6 nM and the “apparent Kd” value [4] was 12.2 nM.
In the case of “GCCUUACCGGUCAGGAUAUACAUUUGUUACUCCUUGUAGAAGGGACAUGAGGAUCACCCAUGUACAUUACAUUC”, the “apparent Kd” value [1] was 19.4 nM and the “apparent Kd” value [2] was 20.4 nM.
“UAGAUUUAUGUAGGAUAUACAUUUUGUACGUAUGUAGAAGGACAUGAGGAUCACCCAUGUAAAUAAAUAUUAAAUAUCAUAAUU” was tested, and the “apparent Kd” value [1] was 50.5 nM and the “apparent Kd” value [2] was 32.4 nM.
“CAUGUCCUCACAGGAUAUGCUGGACUUUGUCCAGCAGAAGGGUGAUAACAUGAGGAUCACCCAUGUGGACAUGAUAUAUUUAAU” was tested, and the “apparent Kd” value [3] was 111 nM and the “apparent Kd” value [4] was 568 nM.
“GGGAGUGGAGGGAAUAACAUGAGGAUCACCCAUGUAUGGGAGAGAAGGCAGGUCGGAGGGCGAUCUGAGGAUAUUUAGACUCUU” was tested, and the “apparent Kd” value [3] was 8.99 nM and the “apparent Kd” value [4] was 8.08 nM.
For “CCAGGCUUCGAGAAGGACAUGAGGAUCACCCAUGUGCGUGUGAAGCAGCCGUGAGGCUGCAUCAUGUAGGAUAUCGGAGUCUGC”, the “apparent Kd” value [1] was 77.2 nM and the “apparent Kd” value [2] was 538 nM.
For “GGAUCUUGGGUCAGGAUAUGCUGAUAUUUUUGUCAGCAGAAGGGACAUGAGGAUCACCCAUGUGCUUGGUUUUG”, the “apparent Kd” value [1] was 11.2 nM and the “apparent Kd” value [2] was 21.8 nM.
For “GGUGGACAUGAGGAUCACCCAUGUGAGGAUAUCGGCUGGUACGUGGUGGCUGGCAUCUCGAGAAGGCACAUAGU”, the “apparent Kd” value [1] was 80.1 nM and the “apparent Kd” value [2] was 202 nM.
For “AUACUCAUGUAAGGAUAUGCAGCCGUUUCGGCUGCAGAAGGUACUAUAAUACAUGAGGAUCACCCAUGUCCCUCGCAUUGCGAG”, the “apparent Kd” value [3] was 657 nM and the “apparent Kd” value [4] was 85.9 nM.
With “UGUUGUAUUACAGGAUAUCUAUUAUUUAUAUUUAGAGAAGGGUAUUCACAUGAGGAUCACCCAUGUAUAUACGAGGAAGUUGUG” the “apparent Kd” value [3] was 52.1 nM and the “apparent Kd” value [4] was 54 nM.
“GCGUGACAUGAGGAUCACCCAUGUACUCGAGAAAUCGAGUGUAGAAGGGUGACCGGUCGUUUGGCACAGGAUAUACACGCUGUG” was tested, and the “apparent Kd” value [3] was 27.3 nM and the “apparent Kd” value [4] was 16.3 nM.
“CUCAUUAACAUGAGGAUCACCCAUGUUGGCCAGUCUCACACCAGAAGGCCCGUUGAGCACAGCAGGGAGGAUAUGGGUGACAUA” was tested, and the “apparent Kd” value [3] was 309 nM and the “apparent Kd” value [4] was 211 nM.
With “UGGCUACAUGAGGAUCACCCAUGUCAGGAUAUGCCGUCGGCUUGCGUUCGUCGUUUGGGUAGAAGGGACUGCGG” the “apparent Kd” value [1] was 83.1 nM and the “apparent Kd” value [2] was 91.5 nM.
With “AUACAUGAGGAUCACCCAUGUUACUGGGUCUUUUUAGAACGUAGAAGGAUGUUUUUAUAAAUAACAUAGGAUAUACAAUAUUGU” the “apparent Kd” value [1] was 59.6 nM and the “apparent Kd” value [2] was 49.9 nM.
With “CGCAAGUAUACAUGAGGAUCACCCAUGUCAGAAAGGGUAAUCAGAAGGUACUAUUAGAGAAAGAGUAAGGAUAUGAAAUUUGCG” the “apparent Kd” value [3] was 747 nM and the “apparent Kd” value [4] was 125 nM.
